“Also recorded” adds a separate entry of the source.
How the values were obtained:
HIV-1_89BZ167 = test: PBMC-based HIV-1 replication assay; assay type: cell-based; settings: HIV-1 replication in primary human PBMCs
Method in brief: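 Fresh human PBMCs from HIV-1/HBV-seronegative donors were stimulated with 4 μg/mL PHA for 48–72 h and kept in 20 U/mL rhIL-2. Cells from ≥2 donors were pooled at 5 × 10^4 cells/well and infected with 89BZ167 (subtype B, CXCR4-tropic) at MOI ≅0.1 with nine compound concentrations (triplicate wells) for 7 days. Supernatant RT activity gave infection as % of compound-free control, from which IC50 was derived.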

[1] = test system: peripheral blood mononuclear cells (PBMCs); test: MTS cytotoxicity assay in PBMCs; assay type: cell-based, human; settings: up to the highest test concentration of 100 μM
Method in brief: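 Cytotoxicity was read by MTS addition alongside the 7-day HIV-1 infection of pooled PHA/IL-2-stimulated human PBMCs (5 × 10^4 cells/well, nine compound concentrations, triplicate wells). The maximum concentration tested was 100 μM. CC50 is the half-maximal cytotoxic concentration. TI = CC50/IC50, with IC50 taken from the RT-based antiviral readout against 89BZ167.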

HIV-1NL4-3 CA protein = HIV-1NL4-3 CA protein (Human immunodeficiency virus type 1 group M subtype B, UniProt P12493); test: SPR direct binding to immobilized CA
Method in brief: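 CA was amine-coupled at 100 μg/mL in sodium acetate pH 4.5 onto an EDC/sulfo-NHS-activated GLH chip, with a nonspecific-antibody reference surface. A 10 mM DMSO stock of test compound was serially diluted 2-fold to 18.75–300 μM in PBS-T pH 7.4 with 5% DMSO. One-shot kinetics ran at 100 μL/min, 2 min association and 2 min dissociation. Buffer and reference responses were subtracted, and data were fitted to a 1:1 model.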

HIV-1 CA Ile37Ala = HIV-1 CA Ile37Ala (Human immunodeficiency virus type 1 group M subtype B, UniProt P12493, I169A); test: SPR binding site analysis, mutant CA; settings: 50 μM compound, equilibrium response normalized to theoretical Rmax
Method in brief: (§1)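 Wild-type and Ala-mutant CA were amine-coupled to a GLH chip at 100 μg/mL in sodium acetate pH 4.5, after EDC (0.2 M)/sulfo-NHS (0.05 M) activation for 5 min at 25 °C, then capped with 1 M ethanolamine pH 8.0. Test compound was injected at 100 μL/min with a 2 min association. Rmax assumed 1:1 per surface. Responses from 12 replicate injections per surface were analysed.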

HIV-1 CA Lys170Ala = HIV-1 CA Lys170Ala (Human immunodeficiency virus type 1 group M subtype B, UniProt P12493, K302A); test: SPR binding site analysis, mutant CA; settings: 50 μM compound, equilibrium response normalized to theoretical Rmax
Method in brief: as §1

HIV-1 CA Asn139Ala = HIV-1 CA Asn139Ala (Human immunodeficiency virus type 1 group M subtype B, UniProt P12493, N271A); test: SPR binding site analysis, mutant CA; settings: 50 μM compound, equilibrium response normalized to theoretical Rmax
Method in brief: as §1

HIV-1 CA Gln179Ala = HIV-1 CA Gln179Ala (Human immunodeficiency virus type 1 group M subtype B, UniProt P12493, Q311A); test: SPR binding site analysis, mutant CA; settings: 50 μM compound, equilibrium response normalized to theoretical Rmax
Method in brief: as §1

HIV-1 CA Ser41Ala = HIV-1 CA Ser41Ala (Human immunodeficiency virus type 1 group M subtype B, UniProt P12493, S173A); test: SPR binding site analysis, mutant CA; settings: 50 μM compound, equilibrium response normalized to theoretical Rmax
Method in brief: as §1

HIV-1 CA Pro38Ala = HIV-1 CA Pro38Ala (Human immunodeficiency virus type 1 group M subtype B, UniProt P12493, P170A); test: SPR binding site analysis, mutant CA; settings: 50 μM compound, equilibrium response normalized to theoretical Rmax
Method in brief: as §1

HIV-1 CA Arg173Ala = HIV-1 CA Arg173Ala (Human immunodeficiency virus type 1 group M subtype B, UniProt P12493, R305A); test: SPR binding site analysis, mutant CA; settings: 50 μM compound, equilibrium response normalized to theoretical Rmax
Method in brief: as §1

Structure (SMILES): O=[N+]([O-])c1cccc(-c2nc3c4cc(I)ccc4c4ccccc4c3[nH]2)c1 [Compound 34, 5-iodo-2-(3-nitrophenyl)-1H-phenanthro[9,10-d]imidazole]
- improvement in antiviral potency over I-XW-053 (compound 1) (HIV-1_89BZ167): 11 fold
- toxicity / viability of PBMCs [1]: no toxicity; also recorded: not toxic
- Kd (HIV-1NL4-3 CA protein): 11.8 ± 4.7 µM
- effect of mutation on compound binding versus wild-type CA (HIV-1 CA Ile37Ala): no effect
- effect of mutation on compound binding versus wild-type CA (HIV-1 CA Lys170Ala): loss of favorable interactions; also recorded: major effect
- effect of mutation on compound binding versus wild-type CA (HIV-1 CA Asn139Ala): no effect
- effect of mutation on compound binding versus wild-type CA (HIV-1 CA Gln179Ala): loss of favorable interactions
- effect of mutation on compound binding versus wild-type CA (HIV-1 CA Ser41Ala): loss of favorable interactions
- effect of mutation on compound binding versus wild-type CA (HIV-1 CA Pro38Ala): increase the interaction
- effect of mutation on compound binding versus wild-type CA (HIV-1 CA Arg173Ala): increase the interaction

Reference: article PMC4245176 (Journal of Chemical Information and Modeling, 2014)
